In ChEMBL document CHEMBL1221274, “Discovery and expanded SAR of 4,4-disubstituted quinazolin-2-ones as potent T-type calcium channel antagonists” (Bioorg Med Chem Lett, 2010):
The source made the active and inactive calls. The rule behind the calls is not given here.

Tests used:
[1] = molecular target: Voltage-dependent T-type calcium channel subunit alpha-1I (Homo sapiens) (UniProt Q9P0X4); assay: Antagonist activity at Cav3.3 alpha1i by depolarized FLIPR assay; format: functional
[2] = molecular target: Voltage-dependent T-type calcium channel subunit alpha-1I (Homo sapiens) (UniProt Q9P0X4); assay: Antagonist activity at Cav3.3 alpha1i by hyperpolarized FLIPR assay; format: functional
[3] = molecular target: T1, PXR (nuclear receptor subfamily 1 group I member 2) (Homo sapiens, UniProt O75469); assay: PXR activation relative to rifampicin at 10 uM; settings: activation
T1 sequence (O75469 whole entry): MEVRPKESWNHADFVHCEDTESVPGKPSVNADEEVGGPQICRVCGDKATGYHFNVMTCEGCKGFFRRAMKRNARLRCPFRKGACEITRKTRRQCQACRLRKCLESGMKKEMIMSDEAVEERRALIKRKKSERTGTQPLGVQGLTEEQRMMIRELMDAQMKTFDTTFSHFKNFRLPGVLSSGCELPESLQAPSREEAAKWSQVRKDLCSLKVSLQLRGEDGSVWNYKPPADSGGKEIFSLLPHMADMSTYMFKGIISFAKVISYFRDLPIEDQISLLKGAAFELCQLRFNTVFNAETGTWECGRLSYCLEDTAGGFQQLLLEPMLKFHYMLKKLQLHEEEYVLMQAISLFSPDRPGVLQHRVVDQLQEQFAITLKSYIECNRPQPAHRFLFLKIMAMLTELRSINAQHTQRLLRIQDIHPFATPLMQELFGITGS

[4] = Metabolic stability in human liver microsome assessed as compound remaining after 60 mins; format: ADME; settings: liver microsomes, read-out: Stability
Summary of the method: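 Human liver microsomes (0.2 mg protein/mL) incubated with test compound at 1 µM plus NADPH cofactor at 37 °C for 30 or 60 min; percent parent compound remaining measured.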

[5] = Oral bioavailability in monkey; format: ADME, organism-based, Macaca mulatta; settings: rhesus monkey, in vivo
[6] = species: Rattus norvegicus; assay: Effect on rat Pgp-mediated drug transport assessed as efflux ratio of permeability from basolateral to apical over apical to basolateral side
[7] = Plasma protein binding in rat; format: ADME, cell-free; settings: read-out: PPB (converted)
[8] = species: Homo sapiens; assay: Effect on human Pgp-mediated drug transport assessed as efflux ratio of permeability from basolateral to apical over apical to basolateral side
[9] = Plasma clearance in dog; format: ADME, organism-based, Canis lupus familiaris
[10] = Half life in dog; format: ADME, organism-based, Canis lupus familiaris; settings: in vivo
[11] = Volume of distribution at steady state in rat; format: ADME, organism-based; settings: in vivo, read-out: Vdss
[12] = Half life in monkey; format: ADME, organism-based, Macaca mulatta; settings: rhesus monkey, in vivo
[13] = tested on: Rattus norvegicus; assay: Effect on sleep-awake pattern in rat assessed as increase in delta sleep at 10 mg/kg, po for 16 hrs; format: functional, organism-based; parameters: dose 10 mg/kg
Summary of the method: (§1)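 Crossover rat study over seven days, n = 7 male rats. ECoG and EMG recorded for 16 h and scored as active wake, light sleep, delta sleep or REM, as minutes per 30 min bin (±SEM). Each time point compared by linear mixed-effects ANOVA.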

[14] = Oral bioavailability in rat; format: ADME, organism-based; settings: in vivo
[15] = tested on: Rattus norvegicus; assay: Effect on sleep-awake pattern in rat assessed as decrease in REM sleep at 10 mg/kg, po for 16 hrs; format: functional, organism-based; parameters: dose 10 mg/kg; summary of the method: as §1
[16] = species: Homo sapiens; assay: Plasma protein binding in human; settings: read-out: PPB (converted)
[17] = Volume of distribution at steady state in dog; format: ADME, organism-based, Canis lupus familiaris; settings: in vivo, read-out: Vdss
[18] = tested on: Rattus norvegicus; assay: Antiepileptic activity in […] rat assessed as inhibition of total seizures at 10 mg/kg, po after 4 hrs; format: functional
Summary of the method: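 Seizure suppression measured by EEG in WAG/Rij rats (absence epilepsy model) after oral dosing; total seizure time scored 4 h post dose and expressed as percent inhibition.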

[19] = Volume of distribution at steady state in monkey; format: ADME, organism-based, Macaca mulatta; settings: rhesus monkey, in vivo; read-out: Vdss
[20] = Plasma clearance in rat; format: ADME, organism-based
[21] = tested on: Rattus norvegicus; assay: Effect on sleep-awake pattern in rat assessed as decrease in active awake at 10 mg/kg, po for 16 hrs; format: functional, organism-based; parameters: dose 10 mg/kg; summary of the method: as §1
[22] = Half life in rat; format: ADME, organism-based; settings: in vivo
[23] = molecular target: Cytochrome P450 3A4 (Homo sapiens, UniProt P08684); assay: Inhibition of CYP3A4; format: ADME; settings: TDE = time-dependent effect
Cytochrome P450 3A4, sequence (P08684 whole entry): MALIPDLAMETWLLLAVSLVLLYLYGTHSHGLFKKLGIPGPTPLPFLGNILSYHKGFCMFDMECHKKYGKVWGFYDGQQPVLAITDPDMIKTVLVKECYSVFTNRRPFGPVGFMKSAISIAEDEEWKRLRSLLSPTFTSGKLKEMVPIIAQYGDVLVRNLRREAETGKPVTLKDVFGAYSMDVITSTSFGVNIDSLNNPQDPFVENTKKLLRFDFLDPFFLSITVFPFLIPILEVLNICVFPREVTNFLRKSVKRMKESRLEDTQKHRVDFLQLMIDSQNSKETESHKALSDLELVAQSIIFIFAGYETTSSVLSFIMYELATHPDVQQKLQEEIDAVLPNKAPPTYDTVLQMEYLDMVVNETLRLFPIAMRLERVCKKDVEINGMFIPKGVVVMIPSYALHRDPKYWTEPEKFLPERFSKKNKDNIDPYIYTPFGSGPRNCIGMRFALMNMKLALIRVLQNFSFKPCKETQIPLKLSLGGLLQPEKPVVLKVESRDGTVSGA

[24] = Plasma clearance in monkey; format: ADME, organism-based, Macaca mulatta; settings: rhesus monkey
[25] = molecular target: T2, Nuclear receptor subfamily 1 group I member 2 (Homo sapiens, UniProt O75469); assay: PXR activation relative to rifampicin at 10 uM; settings: 10 µM
T2 sequence (O75469 whole entry): T1 sequence (O75469 whole entry)

Voltage-dependent T-type calcium channel subunit alpha-1I (Homo sapiens), sequence (Q9P0X4 whole entry): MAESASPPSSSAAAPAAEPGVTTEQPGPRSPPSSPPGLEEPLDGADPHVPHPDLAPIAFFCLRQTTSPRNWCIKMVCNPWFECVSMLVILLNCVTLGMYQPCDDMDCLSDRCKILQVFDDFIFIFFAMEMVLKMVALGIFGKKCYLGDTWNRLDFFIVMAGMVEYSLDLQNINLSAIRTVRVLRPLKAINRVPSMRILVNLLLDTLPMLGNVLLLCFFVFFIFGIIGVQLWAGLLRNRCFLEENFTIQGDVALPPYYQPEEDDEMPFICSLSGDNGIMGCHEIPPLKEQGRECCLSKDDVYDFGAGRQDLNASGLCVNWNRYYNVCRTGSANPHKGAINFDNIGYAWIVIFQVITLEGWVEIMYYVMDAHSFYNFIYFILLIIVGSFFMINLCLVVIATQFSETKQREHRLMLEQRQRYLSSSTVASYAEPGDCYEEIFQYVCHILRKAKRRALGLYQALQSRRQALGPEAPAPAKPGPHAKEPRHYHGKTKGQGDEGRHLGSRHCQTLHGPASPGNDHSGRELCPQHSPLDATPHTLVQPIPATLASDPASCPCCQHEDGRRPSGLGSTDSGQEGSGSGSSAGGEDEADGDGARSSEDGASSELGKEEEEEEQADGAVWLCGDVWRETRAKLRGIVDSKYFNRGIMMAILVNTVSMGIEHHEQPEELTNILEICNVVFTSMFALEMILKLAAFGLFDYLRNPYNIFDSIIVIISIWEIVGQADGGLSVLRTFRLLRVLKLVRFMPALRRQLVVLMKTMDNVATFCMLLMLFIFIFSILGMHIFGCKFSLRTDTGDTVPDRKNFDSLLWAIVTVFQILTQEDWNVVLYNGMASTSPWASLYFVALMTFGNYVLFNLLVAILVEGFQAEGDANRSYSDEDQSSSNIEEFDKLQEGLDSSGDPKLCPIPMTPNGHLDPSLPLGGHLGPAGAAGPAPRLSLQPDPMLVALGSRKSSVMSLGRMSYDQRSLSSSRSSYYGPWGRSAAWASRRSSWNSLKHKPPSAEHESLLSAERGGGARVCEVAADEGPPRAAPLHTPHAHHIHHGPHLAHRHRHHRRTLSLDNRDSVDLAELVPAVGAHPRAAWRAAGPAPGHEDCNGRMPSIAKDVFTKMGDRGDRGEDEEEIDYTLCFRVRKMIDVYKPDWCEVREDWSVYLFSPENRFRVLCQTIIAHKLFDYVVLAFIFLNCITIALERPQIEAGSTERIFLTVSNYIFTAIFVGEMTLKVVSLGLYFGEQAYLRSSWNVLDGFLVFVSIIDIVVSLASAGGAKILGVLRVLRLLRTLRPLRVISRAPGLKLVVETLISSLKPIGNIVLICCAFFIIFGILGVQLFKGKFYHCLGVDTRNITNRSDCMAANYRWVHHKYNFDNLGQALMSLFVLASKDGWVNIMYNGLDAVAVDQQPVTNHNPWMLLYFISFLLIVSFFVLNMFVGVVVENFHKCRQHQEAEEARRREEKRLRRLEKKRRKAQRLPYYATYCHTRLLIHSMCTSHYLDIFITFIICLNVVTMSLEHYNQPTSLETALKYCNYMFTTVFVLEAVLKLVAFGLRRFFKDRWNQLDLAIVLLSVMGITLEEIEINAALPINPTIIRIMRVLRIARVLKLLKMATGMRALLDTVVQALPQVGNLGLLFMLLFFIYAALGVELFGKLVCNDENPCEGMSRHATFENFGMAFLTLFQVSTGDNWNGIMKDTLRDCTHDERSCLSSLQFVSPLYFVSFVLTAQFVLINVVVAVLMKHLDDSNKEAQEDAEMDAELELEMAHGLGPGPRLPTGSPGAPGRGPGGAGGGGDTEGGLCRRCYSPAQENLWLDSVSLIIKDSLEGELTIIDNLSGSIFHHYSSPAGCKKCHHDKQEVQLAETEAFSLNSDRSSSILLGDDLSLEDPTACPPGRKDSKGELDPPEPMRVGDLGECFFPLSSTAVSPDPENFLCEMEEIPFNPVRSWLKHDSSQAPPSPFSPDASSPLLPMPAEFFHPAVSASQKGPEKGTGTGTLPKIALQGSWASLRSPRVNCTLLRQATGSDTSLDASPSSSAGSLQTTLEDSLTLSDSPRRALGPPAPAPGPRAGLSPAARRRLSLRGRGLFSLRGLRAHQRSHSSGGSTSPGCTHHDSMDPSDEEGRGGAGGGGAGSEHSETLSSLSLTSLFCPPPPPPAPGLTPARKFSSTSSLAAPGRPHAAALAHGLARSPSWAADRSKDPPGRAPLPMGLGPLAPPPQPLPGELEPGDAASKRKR

## CCCC1(c2cccc(-c3ccnn3C)c2)c2cc(Cl)ccc2NC(=O)N1CC(F)(F)F (centres undefined)
[1]
  Activity: 318 nM

## C=CCC1(c2ccccc2)c2cc(Cl)ccc2NC(=O)N1CC(F)(F)F (centres undefined)
[1]
  Activity: 87 nM

## N#Cc1ccc([C@@]2(C3CC3)c3cc(Cl)ccc3NC(=O)N2CC(F)(F)F)cc1
[2]
  Activity: 590 nM
[1]
  Activity: 14 nM

## O=C1Nc2ccc(F)c(F)c2C(CCO)(c2ccc(F)cc2)N1CC(F)(F)F (centres undefined)
[1]
  Activity: 3090 nM

## CCC1(c2ccccc2)c2c(ccc(F)c2F)NC(=O)N1CC(F)(F)F (single isomer, unassigned) [listing 1 of 2 here]
[3]
  activation at 10 µM: 48%

## CC[C@]1(c2ccc(F)cc2)c2cc(Cl)ccc2NC(=O)N1CC(F)(F)F
[2]
  Activity: 239 nM
[1]
  Activity: 61 nM

## O=C1Nc2ccc(F)c(F)c2C(CCF)(c2ccc(F)cc2)N1CC(F)(F)F (centres undefined)
[1]
  Activity: 17 nM
[4]
  remaining at 1 h: 66%
[3]
  activation at 10 µM: 53%

## O=C1Nc2ccc(Cl)cc2C(CCF)(c2ccc(F)cc2)N1CC(F)(F)F (single isomer, unassigned; 30B)
[1]
  Activity: 905 nM

## CCC1(c2ccccc2)c2cc(Cl)ccc2NC(=O)N1C (centres undefined)
[2]
  Activity: 2170 nM
[1]
  Activity: 847 nM

## CCC1(c2ccc(F)cc2)c2c(ccc(F)c2F)NC(=O)N1CC(F)(F)F (centres undefined)
[1]
  Activity: 16 nM
[4]
  remaining at 1 h: < 1%
[3]
  activation at 10 µM: 52%

## CCC1(c2ccccc2)c2c(ccc(Cl)c2F)NC(=O)N1CC(F)(F)F (centres undefined)
[1]
  Activity: 132 nM
[3]
  activation at 10 µM: 61%

## CCC1(c2ccc(F)cc2)c2cc(F)ccc2NC(=O)N1CC(F)(F)F (centres undefined)
[1]
  Activity: 25 nM
[3]
  activation at 10 µM: 58%

## CCCC1(c2cccc(Oc3ccccn3)c2)c2cc(Cl)ccc2NC(=O)N1CC(F)(F)F (centres undefined)
[1]
  Activity: 73 nM

## O=C1Nc2ccc(F)c(F)c2C(CC(F)F)(c2ccc(F)cc2)N1CC(F)(F)F (centres undefined)
[5]
  bioavailability: 15%
[6]
  Ratio: 1.5
[7]
  fraction unbound: 0.021
[8]
  Ratio: 1.2
[9]
  clearance: 10.5 mL/min/kg
[1]
  Activity: 14 nM
[10]
  half-life: 5.9 h
[11]
  Vd: 6.7 L/kg
[12]
  half-life: 5.8 h
[13]
  Activity: Active
[14]
  bioavailability: 15%
[4]
  remaining at 1 h: 68%
[15]
  Activity: Active
[16]
  fraction unbound: 0.015
[17]
  Vd: 3.6 L/kg
[18]
  inhibition in vivo at 10 mg/kg: 70%
[19]
  Vd: 9.8 L/kg
[20]
  clearance: 55 mL/min/kg
[3]
  activation at 10 µM: 35%
[21]
  Activity: Active
[22]
  half-life: 1.6 h
[23]
  inhibition (INH): tde
[24]
  clearance: 23 mL/min/kg

## CCCC1(c2cccc(N3CCOCC3)c2)c2cc(Cl)ccc2NC(=O)N1CC(F)(F)F (centres undefined)
[1]
  Activity: 161 nM

## CCCC1(c2ccc(F)cc2)c2cc(Cl)ccc2NC(=O)N1CC(F)(F)F (single isomer, unassigned; 24B)
[1]
  Activity: 1320 nM

## N#CC1(c2ccc(F)cc2)c2c(ccc(F)c2F)NC(=O)N1CC(F)(F)F (centres undefined)
[1]
  Activity: 290 nM

## CCCC1(c2ccc(OC)cc2)c2cc(Cl)ccc2NC(=O)N1CC(F)(F)F (centres undefined)
[1]
  Activity: 879 nM

## CCCC1(c2ccccc2)c2cc(F)ccc2NC(=O)N1CC(F)(F)F (centres undefined)
[1]
  Activity: 38 nM
[3]
  activation at 10 µM: 49%

## CCC1(c2ccccc2)c2cc(F)ccc2NC(=O)N1CC(F)(F)F (single isomer, unassigned; 35A) [listing 1 of 2 here]
[25]
  Activation: 63%

## CCC1(c2ccccc2)c2cc(F)ccc2NC(=O)N1CC(F)(F)F (single isomer, unassigned; 35B) [listing 1 of 2 here]
[3]
  activation at 10 µM: 74%

## CCC1(c2ccccc2)c2c(ccc(F)c2F)NC(=O)N1CC(F)(F)F (stereo in doubt; 36B)
[1]
  Activity: 2040 nM

## CCCCC1(C2CC2)c2cc(Cl)ccc2NC(=O)N1CC(F)(F)F (centres undefined)
[1]
  Activity: 111 nM

## CCCC1(c2cccc(-c3nccs3)c2)c2cc(Cl)ccc2NC(=O)N1CC(F)(F)F (centres undefined)
[1]
  Activity: 62 nM

## CCC1(c2ccccc2)c2c(F)cccc2NC(=O)N1CC(F)(F)F (centres undefined)
[1]
  Activity: 111 nM
[3]
  activation at 10 µM: 83%

## CCC(C)C1(C2CC2)c2cc(Cl)ccc2NC(=O)N1CC(F)(F)F (centres undefined)
[1]
  Activity: 447 nM

## CCC1(c2ccc(F)c(F)c2)c2cc(Cl)ccc2NC(=O)N1CC(F)(F)F (centres undefined)
[1]
  Activity: 141 nM

## CC(C)(C)C1(c2ccccc2)c2cc(F)ccc2NC(=O)N1CC(F)(F)F (centres undefined)
[1]
  Activity: 757 nM
[3]
  activation at 10 µM: 44%

## CCC1(c2ccccc2)c2cc(Cl)ccc2NC(=O)N1CC(F)(F)F (single isomer, unassigned; 21B)
[1]
  Activity: 3880 nM

## CCC1(c2ccccc2)c2cc(Cl)ccc2NC(=O)N1CC(F)(F)F (single isomer, unassigned; 21A)
[1]
  Activity: 71 nM

## CCCC1(c2ccc(F)cc2)c2cc(Cl)ccc2NC(=O)N1CC(F)(F)F (single isomer, unassigned; 24A)
[1]
  Activity: 25 nM

## CCC1(c2ccccc2)c2c(ccc(F)c2F)NC(=O)N1CC(F)(F)F (single isomer, unassigned) [listing 2 of 2 here]
[1]
  Activity: 20 nM

## O=C1Nc2ccc(Cl)cc2C(CC(F)F)(c2ccc(F)cc2)N1CC(F)(F)F (single isomer, unassigned; 31A)
[1]
  Activity: 60 nM

## CCC1(c2ccc(F)cc2)c2c(ccc(F)c2F)N(Cc2c(C)noc2C)C(=O)N1CC(F)(F)F (centres undefined)
[1]
  Activity: 1830 nM

## CCC1(c2ccccc2)c2c(F)ccc(F)c2NC(=O)N1CC(F)(F)F (centres undefined)
[1]
  Activity: 657 nM
[3]
  activation at 10 µM: 91%

## O=C1Nc2ccc(Cl)cc2C(CC(F)F)(c2ccc(F)cc2)N1CC(F)(F)F (single isomer, unassigned; 31B)
[1]
  Activity: 469 nM

## CCC1(c2ccccc2)c2cc(F)ccc2NC(=O)N1CC(F)(F)F (single isomer, unassigned; 35A) [listing 2 of 2 here]
[1]
  Activity: 50 nM

## CCC1(c2ccc(F)cc2)c2c(ccc(F)c2F)N(CCOC)C(=O)N1CC(F)(F)F (centres undefined)
[1]
  Activity: 53 nM
[3]
  activation at 10 µM: 70%

## CCCC1(c2ccc(F)cc2)c2c(ccc(F)c2F)NC(=O)N1CC(F)(F)F (centres undefined)
[1]
  Activity: 6 nM
[3]
  activation at 10 µM: 73%

## CCC1(c2ccccc2)c2cc(F)ccc2NC(=O)N1CC(F)(F)F (single isomer, unassigned; 35B) [listing 2 of 2 here]
[1]
  Activity: 3740 nM

## O=C1Nc2ccc(Cl)cc2C(CCF)(c2ccc(F)cc2)N1CC(F)(F)F (single isomer, unassigned; 30A)
[1]
  Activity: 42 nM

## CCCC1(c2cccc(OC)c2)c2cc(Cl)ccc2NC(=O)N1CC(F)(F)F (centres undefined)
[1]
  Activity: 171 nM
